Test results: ChEMBL document CHEMBL5335771, “Thioxanthenone-based derivatives as multitarget therapeutic leads for Alzheimer's disease” (Eur J Med Chem, 2023)

Legend:
[1] = molecular target: T1, Microtubule-associated protein tau (Homo sapiens, UniProt P10636); test: Inhibition of tau (unknown origin) aggregation expressed in Escherichia coli BL21 (DE3)
Method in brief: (§1)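 E. coli BL21(DE3) carrying pTARA (T7 RNA polymerase under PBAD) and pRKT42 (four-repeat tau) grown at 37 °C in M9 with 0.5% glucose, antibiotics and 250 μM ThS to OD600 0.6. […] ThS fluorescence ex 430/em 485 nm, normalized to tau-expressing cells (100%) and non-expressing cells (0%); OD600 checked for growth.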
Target sequence in this assay (P10636 whole entry): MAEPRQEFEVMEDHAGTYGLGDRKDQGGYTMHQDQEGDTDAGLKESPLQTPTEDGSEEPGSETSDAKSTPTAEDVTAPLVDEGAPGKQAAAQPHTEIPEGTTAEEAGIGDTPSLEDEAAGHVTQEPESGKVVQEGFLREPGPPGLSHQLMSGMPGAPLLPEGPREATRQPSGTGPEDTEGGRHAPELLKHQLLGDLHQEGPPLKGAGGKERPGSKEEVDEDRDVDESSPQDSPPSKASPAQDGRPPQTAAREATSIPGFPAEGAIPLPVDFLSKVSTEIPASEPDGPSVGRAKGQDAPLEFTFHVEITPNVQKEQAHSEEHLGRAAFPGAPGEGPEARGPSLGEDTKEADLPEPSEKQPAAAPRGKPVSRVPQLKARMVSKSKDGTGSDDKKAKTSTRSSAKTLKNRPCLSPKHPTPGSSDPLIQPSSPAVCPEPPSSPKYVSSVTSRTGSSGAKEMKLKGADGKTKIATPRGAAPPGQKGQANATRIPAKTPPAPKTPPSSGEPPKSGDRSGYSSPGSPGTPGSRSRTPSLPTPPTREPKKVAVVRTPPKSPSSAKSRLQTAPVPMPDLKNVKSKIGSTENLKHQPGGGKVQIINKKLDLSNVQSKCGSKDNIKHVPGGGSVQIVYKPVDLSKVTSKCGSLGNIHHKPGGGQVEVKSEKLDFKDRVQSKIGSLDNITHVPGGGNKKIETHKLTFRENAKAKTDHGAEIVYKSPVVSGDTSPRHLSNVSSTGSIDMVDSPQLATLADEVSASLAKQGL

[2] = molecular target: Amyloid-beta precursor protein (Homo sapiens, UniProt P05067); test: Inhibition of amyloid beta 40 peptide (unknown origin) aggregation incubated for 2 hr by ThT fluorescence based spectrofluorimetric analysis
Amyloid-beta precursor protein, sequence (P05067 whole entry): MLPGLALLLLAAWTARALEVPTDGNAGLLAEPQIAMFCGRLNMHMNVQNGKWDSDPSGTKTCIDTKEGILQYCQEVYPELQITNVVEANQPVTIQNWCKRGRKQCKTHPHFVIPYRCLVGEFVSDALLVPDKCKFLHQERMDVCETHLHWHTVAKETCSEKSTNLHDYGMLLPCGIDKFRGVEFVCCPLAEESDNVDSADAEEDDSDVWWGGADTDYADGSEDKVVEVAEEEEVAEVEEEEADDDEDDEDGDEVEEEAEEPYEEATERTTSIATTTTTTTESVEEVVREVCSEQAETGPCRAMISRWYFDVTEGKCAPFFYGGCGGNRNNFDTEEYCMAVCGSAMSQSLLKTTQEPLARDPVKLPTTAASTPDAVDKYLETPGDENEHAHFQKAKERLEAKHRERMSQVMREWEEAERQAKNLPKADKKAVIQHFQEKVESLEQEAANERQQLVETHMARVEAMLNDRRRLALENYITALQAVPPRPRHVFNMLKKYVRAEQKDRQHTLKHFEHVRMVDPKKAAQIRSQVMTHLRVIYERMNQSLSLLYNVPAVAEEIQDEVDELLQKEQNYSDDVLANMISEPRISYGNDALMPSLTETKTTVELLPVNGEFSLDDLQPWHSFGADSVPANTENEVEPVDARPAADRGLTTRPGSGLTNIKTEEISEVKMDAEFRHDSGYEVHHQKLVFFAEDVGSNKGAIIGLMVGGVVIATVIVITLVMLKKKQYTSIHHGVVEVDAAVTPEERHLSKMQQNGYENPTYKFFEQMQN
Method in brief: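 Aβ40 peptide aggregation enhanced with 2% HFIP; thioflavin T fluorescence read-out; run in triplicate.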

[3] = molecular target: T1, Microtubule-associated protein tau; test: Inhibition of tau (unknown origin) aggregation expressed in Escherichia coli BL21 (DE3) at 10 uM relative to control; method in brief: as §1
Target sequence in this assay (P10636 whole entry): as the sequence (P10636 whole entry) above

[4] = molecular target: T1, Microtubule-associated protein tau; test: Inhibition of PHF6 peptide (unknown origin) aggregation at 10 uM measured after 3 hrs by thioflavin T fluorescence based fluorimetric analysis relative to control
Target sequence in this assay (P10636 whole entry, looked up): as the sequence (P10636 whole entry) above

[5] = molecular target: Cholinesterase (Homo sapiens, UniProt P06276); test: Inhibition of human recombinant BChE using acetylthiocholine iodide as substrate preincubated for 20 mins followed by substrate addition by DTNB reagent based Ellman's method
Cholinesterase (Homo sapiens, UniProt P06276), sequence (P06276 whole entry): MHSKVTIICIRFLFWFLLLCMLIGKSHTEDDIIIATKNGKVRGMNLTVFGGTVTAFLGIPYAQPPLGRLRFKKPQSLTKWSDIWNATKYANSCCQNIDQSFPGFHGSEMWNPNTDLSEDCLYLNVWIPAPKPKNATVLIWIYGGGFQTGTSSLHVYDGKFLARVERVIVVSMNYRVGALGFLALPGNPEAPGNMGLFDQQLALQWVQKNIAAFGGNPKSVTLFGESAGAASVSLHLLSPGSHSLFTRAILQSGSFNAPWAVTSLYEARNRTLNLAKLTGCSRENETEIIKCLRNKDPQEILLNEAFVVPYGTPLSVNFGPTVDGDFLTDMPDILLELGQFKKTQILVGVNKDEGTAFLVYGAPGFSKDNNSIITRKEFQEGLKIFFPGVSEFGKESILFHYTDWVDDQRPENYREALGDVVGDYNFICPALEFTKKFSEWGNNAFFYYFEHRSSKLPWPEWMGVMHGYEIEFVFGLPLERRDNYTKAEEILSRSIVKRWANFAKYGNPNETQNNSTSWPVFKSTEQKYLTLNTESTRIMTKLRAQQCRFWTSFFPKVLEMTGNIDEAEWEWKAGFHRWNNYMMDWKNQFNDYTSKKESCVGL
Method in brief: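 Human BChE was assayed by the Ellman spectrophotometric method. IC50 values are means of three independent experiments, each run in triplicate.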

[6] = molecular target: Acetylcholinesterase (Electrophorus electricus, UniProt O42275); test: Inhibition of electric eel AChE using acetylthiocholine iodide as substrate preincubated for 20 mins followed by substrate addition by DTNB reagent based Ellman's method
Acetylcholinesterase (Electrophorus electricus, UniProt O42275), sequence (O42275 whole entry): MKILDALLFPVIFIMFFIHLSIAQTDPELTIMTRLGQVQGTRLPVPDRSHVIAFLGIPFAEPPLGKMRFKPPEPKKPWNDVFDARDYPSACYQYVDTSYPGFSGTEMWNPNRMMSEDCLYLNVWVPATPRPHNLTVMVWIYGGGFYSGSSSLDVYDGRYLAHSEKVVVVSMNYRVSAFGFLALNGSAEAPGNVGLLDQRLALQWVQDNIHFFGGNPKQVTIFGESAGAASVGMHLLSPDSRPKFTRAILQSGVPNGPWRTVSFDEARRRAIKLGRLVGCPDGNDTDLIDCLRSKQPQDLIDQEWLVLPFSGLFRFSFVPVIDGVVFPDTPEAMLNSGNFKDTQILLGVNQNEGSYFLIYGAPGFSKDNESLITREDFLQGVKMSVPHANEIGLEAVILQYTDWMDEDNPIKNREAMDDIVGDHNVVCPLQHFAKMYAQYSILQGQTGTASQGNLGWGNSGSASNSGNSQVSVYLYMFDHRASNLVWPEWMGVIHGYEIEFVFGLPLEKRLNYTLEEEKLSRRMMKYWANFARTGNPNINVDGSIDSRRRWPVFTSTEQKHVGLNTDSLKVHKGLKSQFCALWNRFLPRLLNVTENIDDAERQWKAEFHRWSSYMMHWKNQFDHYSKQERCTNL

[7] = molecular target: Acetylcholinesterase (Homo sapiens, UniProt P22303); test: Inhibition of human recombinant AChE using acetylthiocholine iodide as substrate preincubated for 20 mins followed by substrate addition by DTNB reagent based Ellman's method
Acetylcholinesterase (Homo sapiens, UniProt P22303), sequence (P22303 whole entry): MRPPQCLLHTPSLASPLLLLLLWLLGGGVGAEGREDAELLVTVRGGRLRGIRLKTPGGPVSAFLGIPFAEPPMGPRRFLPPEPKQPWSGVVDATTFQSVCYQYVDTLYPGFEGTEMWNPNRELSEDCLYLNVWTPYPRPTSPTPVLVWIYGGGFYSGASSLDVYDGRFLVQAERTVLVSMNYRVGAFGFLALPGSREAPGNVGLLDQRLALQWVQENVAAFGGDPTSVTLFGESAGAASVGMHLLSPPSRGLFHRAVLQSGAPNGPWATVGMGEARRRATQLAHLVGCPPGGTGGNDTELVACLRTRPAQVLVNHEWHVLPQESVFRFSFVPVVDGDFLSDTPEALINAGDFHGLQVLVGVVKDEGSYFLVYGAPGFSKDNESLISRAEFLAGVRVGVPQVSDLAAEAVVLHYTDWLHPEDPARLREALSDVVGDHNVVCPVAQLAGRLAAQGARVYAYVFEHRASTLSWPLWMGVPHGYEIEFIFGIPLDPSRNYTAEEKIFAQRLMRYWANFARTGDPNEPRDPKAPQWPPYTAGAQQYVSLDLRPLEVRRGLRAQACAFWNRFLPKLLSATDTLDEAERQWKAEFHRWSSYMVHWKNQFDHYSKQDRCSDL

[8] = molecular target: Cholinesterase (Equus caballus, UniProt P81908); test: Inhibition of equine serum BChE using butyrylthiocholine iodide as substrate preincubated for 20 mins followed by substrate addition by DTNB reagent based Ellman's method; format: cell-free
Cholinesterase (Equus caballus, UniProt P81908), sequence (P81908 whole entry): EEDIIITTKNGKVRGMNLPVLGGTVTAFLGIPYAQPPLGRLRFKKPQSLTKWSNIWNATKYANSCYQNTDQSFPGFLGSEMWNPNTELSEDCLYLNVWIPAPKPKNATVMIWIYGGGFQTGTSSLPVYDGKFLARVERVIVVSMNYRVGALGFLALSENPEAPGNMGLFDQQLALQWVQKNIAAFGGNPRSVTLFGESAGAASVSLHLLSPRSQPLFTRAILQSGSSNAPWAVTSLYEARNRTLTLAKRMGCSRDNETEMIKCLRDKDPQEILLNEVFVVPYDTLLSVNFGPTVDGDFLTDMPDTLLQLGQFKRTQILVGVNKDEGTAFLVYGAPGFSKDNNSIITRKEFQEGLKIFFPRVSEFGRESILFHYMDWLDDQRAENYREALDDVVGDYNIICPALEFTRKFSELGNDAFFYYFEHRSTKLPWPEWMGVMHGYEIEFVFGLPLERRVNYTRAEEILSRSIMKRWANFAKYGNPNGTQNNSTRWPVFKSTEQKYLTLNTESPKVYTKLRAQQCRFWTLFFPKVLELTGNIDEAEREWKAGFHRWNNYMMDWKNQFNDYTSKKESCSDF

| Structure (SMILES) | IC50 [1] | IC50 [2] | inhibition [3] | inhibition [4] | IC50 [5] | IC50 [6] | IC50 [7] | IC50 [8] |
| --- | --- | --- | --- | --- | --- | --- | --- | --- |
| Cc1ccc(NC[C@@H]2CCCN3CCCC[C@H]23)c2c(=O)c3cc(O)ccc3sc12 | 9.1 µM | 5.9 µM |  |  |  |  |  |  |
| Cc1ccc(NC[C@@H]2CCCN3CCCC[C@H]23)c2c(=O)c3ccccc3oc12 |  | 48 µM | 35% |  |  |  |  |  |
| Cc1ccc(NCC[C@@H]2CCCN3CCCC[C@H]23)c2c(=O)c3cc(O)ccc3sc12 | 8.9 µM | 2.4 µM |  |  | 0.9 µM | 3.2 µM | 4.26 µM | 0.16 µM |
| CCN(CC)CCCNc1ccc(N)c2sc3ccc(OC)cc3c(=O)c12 |  | 21 µM | 24% | > 80% |  |  |  |  |
| COc1ccc2sc3c(N)ccc(NCC[C@@H]4CCCN5CCCC[C@H]45)c3c(=O)c2c1 |  | 13 µM | 33% |  | 0.99 µM | 1.9 µM | 2.4 µM | 0.15 µM |
| CCCN(SC[C@H]1CCCN2CCCC[C@H]12)C1=C(Cl)C(=O)c2ccccc2C1=O |  | 61 µM |  |  |  |  |  |  |
| Cc1ccc(NCCCSC[C@@H]2CCCN3CCCC[C@H]23)c2c(=O)c3ccccc3sc12 | 20 µM | 4.3 µM |  |  | 0.007 µM | 0.18 µM | 7.84 µM | 0.088 µM |

Continued by falling IC50 [2], values first:

| IC50 [1] | IC50 [2] | inhibition [3] | inhibition [4] | Structure (SMILES) | IC50 [5] | IC50 [6] | IC50 [7] | IC50 [8] |
| --- | --- | --- | --- | --- | --- | --- | --- | --- |
| 5.5 µM | 4.3 µM |  |  | COc1ccc2sc3c(C)ccc(NC[C@@H]4CCCN5CCCC[C@H]45)c3c(=O)c2c1 |  |  |  |  |
|  | 4.3 µM | 26% |  | Cc1ccc(NCCC[C@@H]2CCCN3CCCC[C@H]23)c2c(=O)c3ccccc3sc12 |  |  |  |  |
| 7.3 µM | 2.9 µM |  | > 80% | Cc1ccc(NCCC[C@@H]2CCCN3CCCC[C@H]23)c2c(=O)c3cc(O)ccc3sc12 |  |  |  |  |
